From ChEMBL document CHEMBL1124369, “Pyrido[3,4-e]-1,2,4-triazines and related heterocycles as potential antifungal agents” (1989)
≈ marks a conversion by molar mass, not a printed value.

Tests used:
Diutina rugosa = assay: Antifungal activity against Candida rugosa; type: functional
Method in brief: (§1)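 Agar dilution MIC. Twofold serial drug dilutions in yeast nitrogen base medium with 1% dextrose, 0.15% asparagine and 1.5% agar. Agar surfaces inoculated using a Steers multiple inocula replicator, then incubated at 35 °C for 24-48 h. MIC was recorded as the lowest concentration inhibiting visible growth. Amphotericin B, miconazole and nystatin served as controls.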

Candida tropicalis [1] = assay: Antifungal activity against Candida tropicalis; type: functional; method in brief: as §1
Trichophyton benhamiae [2] = assay: Antifungal activity against Trichophyton mentagrophytes; Range is 32-128; type: functional, trychophyton mentagrophytes; method in brief: as §1
Trichophyton rubrum [3] = assay: Antifungal activity against Trichophyton rubrum; Range is 64-128; type: functional
Candida albicans [4] = assay: Antifungal activity against Candida albicans; Range is 32-64; type: functional; method in brief: as §1
Candida albicans [5] = assay: Antifungal activity against Candida stellatoidea; type: functional; method in brief: as §1
Aspergillus niger [6] = assay: Antifungal activity against Aspergillus niger; Range is 64-128; type: functional; method in brief: as §1
Mucor fragilis = assay: Antifungal activity against Mucor fragilis; type: functional; method in brief: as §1
Kluyveromyces marxianus [7] = assay: Antifungal activity against Candida pseudotropicalis; type: functional; method in brief: as §1
Trichophyton rubrum [8] = assay: Antifungal activity against Trichophyton rubrum; Range is 2-4; type: functional; method in brief: as §1
Candida parapsilosis = assay: Antifungal activity against Candida parapsilosis; type: functional; settings: Lodderomyces parapsilosis; method in brief: as §1
Candida albicans [9] = assay: Antifungal activity against Candida albicans; type: functional; method in brief: as §1
Aspergillus niger [10] = assay: Antifungal activity against Aspergillus niger; Range is 32-128; type: functional; method in brief: as §1
Trichophyton benhamiae [11] = assay: Antifungal activity against Trichophyton mentagrophytes; type: functional, trychophyton mentagrophytes; method in brief: as §1
Kluyveromyces marxianus [12] = assay: Antifungal activity against Candida pseudotropicalis; Range is 2-4; type: functional; method in brief: as §1
Aspergillus niger [13] = assay: Antifungal activity against Aspergillus niger; Range is 8-16; type: functional; method in brief: as §1
Candida tropicalis [14] = assay: Antifungal activity against Candida tropicalis; Range is 4-8; type: functional; method in brief: as §1
Trichophyton benhamiae [15] = assay: Antifungal activity against Trichophyton mentagrophytes; Range is 4-8; type: functional, trychophyton mentagrophytes; method in brief: as §1
Kluyveromyces marxianus [16] = assay: Antifungal activity against Candida pseudotropicalis; Range is 4-8; type: functional; method in brief: as §1
Candida tropicalis [17] = assay: Antifungal activity against Candida tropicalis; Range is 8-32; type: functional; method in brief: as §1
Aspergillus niger [18] = assay: Antifungal activity against Aspergillus niger; type: functional; method in brief: as §1
Candida albicans [19] = assay: Antifungal activity against Candida albicans; Range is 4-8; type: functional; method in brief: as §1
Trichophyton rubrum [20] = assay: Antifungal activity against Trichophyton rubrum; type: functional; method in brief: as §1
Candida tropicalis [21] = assay: Antifungal activity against Candida tropicalis; Range is 64-128; type: functional; method in brief: as §1
Trichophyton benhamiae [22] = assay: Antifungal activity against Trichophyton mentagrophytes; Range is 64-128; type: functional, trychophyton mentagrophytes; method in brief: as §1
Candida tropicalis [23] = assay: Antifungal activity against Candida tropicalis; Range is 4-16; type: functional; method in brief: as §1
Aspergillus niger [24] = assay: Antifungal activity against Aspergillus niger; Range is 32-64; type: functional; method in brief: as §1
Trichophyton rubrum [25] = assay: Antifungal activity against Trichophyton rubrum; Range is 1-2; type: functional; method in brief: as §1
Kluyveromyces marxianus [26] = assay: Antifungal activity against Candida pseudotropicalis; Range is 8-16; type: functional; method in brief: as §1
Trichophyton benhamiae [27] = assay: Antifungal activity against Trichophyton mentagrophytes; Range is 8-32; type: functional, trychophyton mentagrophytes; method in brief: as §1
Trichophyton rubrum [28] = assay: Antifungal activity against Trichophyton rubrum; Range is 16-32; type: functional; method in brief: as §1
Trichophyton rubrum [29] = assay: Antifungal activity against Trichophyton rubrum; Range is 8-16; type: functional
Candida tropicalis [30] = assay: Antifungal activity against Candida tropicalis; Range is 16-32; type: functional; method in brief: as §1
Trichophyton benhamiae [31] = assay: Antifungal activity against Trichophyton mentagrophytes; Range is 8-16; type: functional, trychophyton mentagrophytes; method in brief: as §1
Trichophyton rubrum [32] = assay: Antifungal activity against Trichophyton rubrum; Range is 32-128; type: functional; method in brief: as §1
Candida albicans [33] = assay: Antifungal activity against Candida albicans; Range is 8-16; type: functional; method in brief: as §1
Aspergillus niger [34] = assay: Antifungal activity against Aspergillus niger; Range is 16-32; type: functional; method in brief: as §1
Candida tropicalis [35] = assay: Antifungal activity against Candida tropicalis; Range is 8-16; type: functional; method in brief: as §1
Trichophyton benhamiae [36] = assay: Antifungal activity against Trichophyton mentagrophytes; Range is 2-4; type: functional, trychophyton mentagrophytes; method in brief: as §1

SMILES	MIC (Diutina rugosa) [µg/mL]	MIC (Candida tropicalis [1]) [µg/mL]	MIC (Candida albicans [5]) [µg/mL]	MIC (Mucor fragilis) [µg/mL]	MIC (Kluyveromyces marxianus [7]) [µg/mL]	MIC (Candida parapsilosis) [µg/mL]	MIC (Candida albicans [9]) [µg/mL]	MIC (Aspergillus niger [18]) [µg/mL]	further results
Cc1cc2nnc(-c3ccncc3)nc2c(C)n1	32 (≈ 135 µM)	128 (≈ 539 µM)	32 (≈ 135 µM)	> 128	32 (≈ 135 µM)				MIC (Trichophyton benhamiae [2]): 32 µg/mL (≈ 135 µM); MIC (Trichophyton rubrum [3]): 64 µg/mL (≈ 270 µM); MIC (Candida albicans [4]): 32 µg/mL (≈ 135 µM); MIC (Aspergillus niger [6]): 64 µg/mL (≈ 270 µM)
CN(C)c1ccc(-c2nnc3ccncc3n2)cc1		64 (≈ 255 µM)			32 (≈ 127 µM)	64 (≈ 255 µM)	64 (≈ 255 µM)		MIC (Trichophyton rubrum [8]): 2 µg/mL (≈ 7.96 µM); MIC (Aspergillus niger [10]): 32 µg/mL (≈ 127 µM); MIC (Trichophyton benhamiae [11]): 8 µg/mL (≈ 31.8 µM)
c1cc(-c2nnc3ccncc3n2)ccn1	32 (≈ 153 µM)		32 (≈ 153 µM)	32 (≈ 153 µM)		8 (≈ 38.2 µM)	8 (≈ 38.2 µM)		MIC (Kluyveromyces marxianus [12]): 2 µg/mL (≈ 9.56 µM); MIC (Trichophyton rubrum [8]): 2 µg/mL (≈ 9.56 µM); MIC (Aspergillus niger [13]): 8 µg/mL (≈ 38.2 µM); MIC (Trichophyton benhamiae [11]): 4 µg/mL (≈ 19.1 µM); MIC (Candida tropicalis [14]): 4 µg/mL (≈ 19.1 µM)
N#Cc1ccc(-c2nnc3ccncc3n2)cc1	> 128		128 (≈ 549 µM)	128 (≈ 549 µM)		64 (≈ 274 µM)	64 (≈ 274 µM)	128 (≈ 549 µM)	MIC (Trichophyton benhamiae [15]): 4 µg/mL (≈ 17.2 µM); MIC (Trichophyton rubrum [8]): 2 µg/mL (≈ 8.58 µM); MIC (Kluyveromyces marxianus [16]): 4 µg/mL (≈ 17.2 µM); MIC (Candida tropicalis [17]): 8 µg/mL (≈ 34.3 µM)
Cc1cc2nncnc2c(C)n1						16 (≈ 99.9 µM)		32 (≈ 200 µM)	MIC (Trichophyton benhamiae [15]): 4 µg/mL (≈ 25 µM); MIC (Candida albicans [19]): 4 µg/mL (≈ 25 µM); MIC (Kluyveromyces marxianus [16]): 4 µg/mL (≈ 25 µM); MIC (Trichophyton rubrum [20]): 4 µg/mL (≈ 25 µM); MIC (Candida tropicalis [14]): 4 µg/mL (≈ 25 µM)
Cc1nnc2ccccc2n1					128 (≈ 882 µM)	128 (≈ 882 µM)	128 (≈ 882 µM)	128 (≈ 882 µM)	MIC (Trichophyton rubrum [3]): 64 µg/mL (≈ 441 µM); MIC (Candida tropicalis [21]): 64 µg/mL (≈ 441 µM); MIC (Trichophyton benhamiae [22]): 64 µg/mL (≈ 441 µM)
Fc1ccc(-c2nnc3ccncc3n2)cc1F					8 (≈ 32.8 µM)	16 (≈ 65.5 µM)	16 (≈ 65.5 µM)		MIC (Candida tropicalis [23]): 4 µg/mL (≈ 16.4 µM); MIC (Aspergillus niger [24]): 32 µg/mL (≈ 131 µM); MIC (Trichophyton rubrum [25]): 1 µg/mL (≈ 4.09 µM); MIC (Trichophyton benhamiae [11]): 4 µg/mL (≈ 16.4 µM)
Cc1cc2nnc(C)nc2c(C)n1	64 (≈ 367 µM)	32 (≈ 184 µM)	64 (≈ 367 µM)	16 (≈ 91.8 µM)			8 (≈ 45.9 µM)		MIC (Kluyveromyces marxianus [26]): 8 µg/mL (≈ 45.9 µM); MIC (Trichophyton benhamiae [27]): 8 µg/mL (≈ 45.9 µM); MIC (Aspergillus niger [10]): 32 µg/mL (≈ 184 µM); MIC (Trichophyton rubrum [28]): 16 µg/mL (≈ 91.8 µM)
Cc1nccc2nnc(-c3ccncc3)nc12						32 (≈ 143 µM)	16 (≈ 71.7 µM)		MIC (Trichophyton rubrum [29]): 8 µg/mL (≈ 35.8 µM); MIC (Candida tropicalis [30]): 16 µg/mL (≈ 71.7 µM); MIC (Aspergillus niger [24]): 32 µg/mL (≈ 143 µM); MIC (Kluyveromyces marxianus [26]): 8 µg/mL (≈ 35.8 µM); MIC (Trichophyton benhamiae [31]): 8 µg/mL (≈ 35.8 µM)
CC(=O)Nc1c(C)nc(C)c2nc(-c3ccc(F)cc3)nnc12		128 (≈ 411 µM)			128 (≈ 411 µM)	128 (≈ 411 µM)	128 (≈ 411 µM)	128 (≈ 411 µM)	MIC (Trichophyton rubrum [32]): 32 µg/mL (≈ 103 µM); MIC (Trichophyton benhamiae [22]): 64 µg/mL (≈ 206 µM)
c1cc2nncnc2cn1	8 (≈ 60.5 µM)		8 (≈ 60.5 µM)	8 (≈ 60.5 µM)	4 (≈ 30.3 µM)	16 (≈ 121 µM)			MIC (Candida albicans [33]): 8 µg/mL (≈ 60.5 µM); MIC (Aspergillus niger [34]): 16 µg/mL (≈ 121 µM); MIC (Candida tropicalis [35]): 8 µg/mL (≈ 60.5 µM); MIC (Trichophyton rubrum [25]): 1 µg/mL (≈ 7.57 µM); MIC (Trichophyton benhamiae [36]): 2 µg/mL (≈ 15.1 µM)
